Legend:
[1] = system: murine leukemia (L1210) cells; experiment: Cell growth inhibitory activity, L1210; format: cell-based; settings: Mus musculus, L1210, 48 h, read-out: IC50 L1210
Procedure, shortened: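 Murine leukemia cells at 300,000-500,000 cells/mL were mixed 1:1 with dilutions of test compound and incubated at 37 °C for two days. Cell number was counted with a Coulter counter. IC50 is the concentration inhibiting proliferation by 50%, taken from dose–response curves as mean ± SE of at least three independent experiments.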

[2] = system: murine mammary carcinoma (FM3A) cells; experiment: Cell growth inhibitory activity, FM3A; format: cell-based; settings: Mus musculus, 48 h, read-out: IC50 FM3A/0
[3] = system: L1210, FM3A, Molt/4, CEM and HeLa cells; experiment: Cell growth inhibitory activity, panel of cell lines; format: cell-based, murine and human; settings: for IC50: read-out: IC50 values, range over the cell lines
Procedure, shortened: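 Murine L1210 leukemia and FM3A mammary carcinoma cells, and human Molt 4, CEM (T-lymphocyte) and HeLa (cervix carcinoma) cells. Cells were suspended at 300,000–500,000 cells/mL and mixed 1:1 with serial dilutions of test compound. Incubated 2 days at 37 °C, then cell number counted with a Coulter counter. IC50 (50% inhibition of proliferation) was taken from dose–response curves as mean ± SE of ≥3 independent experiments.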

[4] = system: human T-lymphocyte Molt4/C8 cells; experiment: Cell growth inhibitory activity, Molt/4; format: cell-based; settings: Molt4/C8, 48 h, read-out: IC50 Molt4/C8
[5] = system: K562 (human chronic myelogenous leukemia) cells; experiment: Flow cytometric analysis of cell cycle distribution; format: cell-based; settings: 24 h, compound at concentration inhibiting 100% cell growth
[6] = system: human cervix carcinoma (HeLa) cells; experiment: Cell growth inhibitory activity, HeLa; format: cell-based
[7] = system: bovine brain tubulin; experiment: Inhibition of tubulin polymerization; format: biochemical
[8] = system: K562 (human chronic myelogenous leukemia) cells; experiment: Concentration inhibiting 100% cell growth of K562 cells; format: cell-based

COc1ccc(/C=C\c2cc(OC)c(OC)c(OC)c2)cc1O [CA4, combretastatin A-4]
IC50 [1]: 2.8 ± 1.1 nM

COc1ccc2c(N)c(C(=O)c3cc(OC)c(OC)c(OC)c3)oc2c1 [Compound 3a]
IC50 [2]: 280 ± 160 nM | IC50 [1]: 430 ± 40 nM | IC50 [3]: 87 to 430 nM

COc1ccc2c(N(C)C)c(C(=O)c3cc(OC)c(OC)c(OC)c3)oc2c1 [Compound 3b]
IC50 [2]: 59 ± 5 nM | IC50 [1]: 65 ± 5 nM | IC50 [3]: 48 to 78 nM

COc1ccc2cc(C(OC)c3cc(OC)c(OC)c(OC)c3)oc2c1 (stereo not shown) [Compound 4aa, 6-methoxy-2-(methoxy(3,4,5-trimethoxyphenyl)methyl)benzofuran]
IC50 [4]: > 10000 nM

COc1ccc2c3c(oc2c1)C(=O)c1cc(OC)c(OC)c(OC)c1-3 [Compound 4ac, 3,8,9,10-tetramethoxy-6H-benzo[b]indeno[1,2-d]furan-6-one]
IC50 [4]: > 10000 nM | antiproliferative activity (in words) ([3]; five cell lines): completely inactive

COc1cc(C(=O)c2cc3c(OC)cccc3o2)cc(OC)c1OC [Compound 4b, (4-Methoxybenzofuran-2-yl)(3,4,5-trimethoxyphenyl)methanone]
sub-G0–G1 peak (apoptotic peak, A) [5]: 20–44%

COc1ccc2cc(C(=O)c3cc(OC)c(OC)c(OC)c3)oc2c1 [Compound 4d, (6-Methoxybenzofuran-2-yl)(3,4,5-trimethoxyphenyl)methanone]
IC50 [3]: 59 to 110 nM

COc1cc(C(=O)c2cc3cc(Cl)ccc3o2)cc(OC)c1OC [Compound 4g, (5-Chlorobenzofuran-2-yl)(3,4,5-trimethoxyphenyl)methanone]
IC50 [4]: > 10000 nM

COc1cc(C(=O)c2cc3cc(Br)ccc3o2)cc(OC)c1OC [Compound 4h, (5-Bromobenzofuran-2-yl)(3,4,5-trimethoxyphenyl)methanone]
IC50 [4]: > 10000 nM

COc1cc(C(=O)c2cc3ccc(OC)c(O)c3o2)cc(OC)c1OC [Compound 4i, (7-Hydroxy-6-methoxybenzofuran-2-yl)(3,4,5-trimethoxyphenyl)methanone]
IC50 [4]: > 10000 nM

COc1cc(C(=O)c2cc3cc(OC)c(OC)c(OC)c3o2)cc(OC)c1OC [Compound 4k, (5,6,7-Trimethoxybenzofuran-2-yl)(3,4,5-trimethoxyphenyl)methanone]
IC50 [4]: > 10000 nM

COc1cc(C(=O)c2cc3cc(O)ccc3o2)cc(OC)c1OC [Compound 4l, (5-Hydroxybenzofuran-2-yl)(3,4,5-trimethoxyphenyl)-methanone]
IC50 [4]: > 10000 nM

COc1cc(C(=O)c2cc3ccc(O)cc3o2)cc(OC)c1OC [Compound 4m, (6-Hydroxybenzofuran-2-yl)(3,4,5-trimethoxyphenyl)-methanone]
IC50 [4]: > 10000 nM

COc1cc(C(=O)c2cc3cccc(O)c3o2)cc(OC)c1OC [Compound 4n, (7-Hydroxybenzofuran-2-yl)(3,4,5-trimethoxyphenyl)-methanone]
IC50 [4]: > 10000 nM

COc1cc(C(=O)c2oc3cccc(OC)c3c2C)cc(OC)c1OC [Compound 4p, (4-Methoxy-3-methylbenzofuran-2-yl)(3,4,5-trimethoxyphenyl)methanone]
effect on cell cycle distribution [5]: accumulate in late S phase | sub-G0–G1 peak (apoptotic peak, A) [5]: 20–44%

COc1ccc2c(C)c(C(=O)c3cc(OC)c(OC)c(OC)c3)oc2c1 [Compound 4r, (6-Methoxy-3-methylbenzofuran-2-yl)(3,4,5-trimethoxyphenyl)methanone]
IC50 [3]: 3 to 27 nM

CCOc1ccc2c(C)c(C(=O)c3cc(OC)c(OC)c(OC)c3)oc2c1 [Compound 4t, (6-Ethoxy-3-methylbenzofuran-2-yl)(3,4,5-trimethoxyphenyl)methanone]
fold increase of activity relative to 4r [6]: 2 fold | fold increase of activity relative to 4r ([3]; L1210, FM3A, Molt/4 and CEM cells): 10 fold | IC50 [3]: 1.2 to 6.3 nM

COc1cc(C(=O)c2oc3cc(F)ccc3c2C)cc(OC)c1OC [Compound 4u, (6-Fluoro-3-methylbenzofuran-2-yl)(3,4,5-trimethoxyphenyl)methanone]
antitubulin polymerization activity (in words) [7]: weak antitubulin polymerization activity | effect on cell cycle distribution [5]: accumulate in late S phase | sub-G0–G1 peak (apoptotic peak, A) [5]: 20–44% | concentration able to inhibit 100% cell growth after 24 h [8]: 1.62 µM

COc1cc(C(=O)c2oc3ccc(O)cc3c2C)cc(OC)c1OC [Compound 4w, (5-Hydroxy-3-methylbenzofuran-2-yl)(3,4,5-trimethoxyphenyl)methanone]
sub-G0–G1 peak (apoptotic peak, A) [5]: 20–44%

COc1ccc2cc(C(=S)c3cc(OC)c(OC)c(OC)c3)oc2c1 [Compound 4y, (6-methoxybenzofuran-2-yl)(3,4,5-trimethoxyphenyl)methanethione]
IC50 [4]: 100 ± 10 nM
